The test system of experiment [1] is U-251. The experiment in a line: Increase in HSP70 expression in human U251 cells at 5 uM incubated for 24 hrs in presence of N-acetylcysteine by Western blotting method. The class given is functional, cell-based. In general terms: In western blotting, separated proteins are transferred to a membrane and probed.
In experiment [2] the test system is U-251. In words: Increase in HSP32 expression in human U251 cells incubated for 24 hrs in presence of N-acetylcysteine by Western blotting method. Format: functional, cell-based.
For experiment [3], the system named is U-251. The experiment in a line: Increase in HSP32 expression in human U251 cells incubated for 24 hrs by Western blotting method. The class given is functional, cell-based. The gist of the method: (§1)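 U251 glioblastoma cells plated to stay subconfluent at harvest, grown overnight, then exposed to 0, 0.1, 0.5, 1 and 5 μM of each withanolide for 24 h. Lysates quantified, run on SDS-PAGE, transferred to nitrocellulose and immunoblotted for total HSP32 and HSP70. β-actin served as the loading control.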

Experiment [4] deals with U-251. The experiment in a line: Increase in HSP70 expression in human U251 cells at 5 uM incubated for 24 hrs by Western blotting method. The class given is functional, cell-based. The gist of the method:
as §1

The test system of experiment [5] is MRC5. In words: Selectivity index, ratio of IC50 for human MRC5 cells to IC50 for human U87 cells. The class given is functional. The gist of the method: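 MTS viability assay. MRC-5 fibroblasts and U87 glioblastoma cells were seeded at 2,500 cells/well and left about 6 h. Drug-containing media at a range of concentrations was then added, with 72 h further incubation at 37 °C in 5% CO2. Absorbance was read at 490 nm, in triplicate on two occasions. IC50s came from sigmoidal dose-response fits, and the index is the MRC-5/U87 IC50 ratio.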

Experiment [6] relates to MRC5. In words: Cytotoxicity against human MRC5 cells after 72 hrs by MTS assay. The class given is cell-based. The note with it: MRC5, 72 h. Background: Tetrazolium assays rely on reduction of a dye to a coloured formazan, in cell work by metabolically active cells.
Experiment [7] deals with U-251. In words: Cytotoxicity against human U251 cells after 72 hrs by MTS assay. Format: functional, cell-based. The note with it: U-251, 72 h. The gist of the method:
(§2)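 Monolayer cultures kept at 37 °C, 5% CO2, humidified, grown to 75–90% confluence; U87 and U251 maintained in DMEM with 10% FBS. Seeded at 2,500 cells/well and left about 6 h, then drug-containing medium added at various concentrations for 72 h. Viable cells read by MTS colorimetry at 490 nm. Triplicate, two separate occasions; IC50 from best-fit sigmoidal dose–response curves.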

Experiment [8] in a line: Cytotoxicity against human MDA1986 cells after 72 hrs by MTS assay. The note with it: MDA1986, 72 h. Format: functional, cell-based. The gist of the method: as §2
The nature of experiment [9]: Cytotoxicity against human U87 cells after 72 hrs by MTS assay. The class given is functional, cell-based, U-87MG ATCC. The note with it: U-87 MG. The gist of the method: as §2

Molecules are shown by their SMILES. Active and inactive are the calls of the source. The rule behind the calls is not given here.

In general, IC50 refers to the midpoint of a concentration-inhibition curve. A higher IC50 goes with a need for much substance.

Take `C=C1C(=O)O[C@@H]2C[C@]1(C)OC[C@H]2[C@H]1CC[C@H]2[C@@H]3C[C@H]4O[C@]45CC=CC(=O)[C@]5(C)[C@H]3CC[C@]12C` [WITHAMETELIN F]: the result in the experiment with U-251 [1] and in the experiment with U-251 [2] was inactive. Moreover, the Activity result with U-251 [3] was “Dose-dependent effect”. Also, in the experiment with U-251 [4], the outcome was Active. In the experiment with MRC5 [5], the “Ratio IC50” value was found to be 6. The IC50 in the experiment with MRC5 [6] amounted to 3.3 µM; with U-251 [7], 1.4 µM; in experiment [8], 1.5 µM; in [9], 0.56 µM.
As for `C=C1C(=O)O[C@@H]2C[C@]1(C)OC[C@H]2[C@H]1CC[C@H]2[C@@H]3CC=C4CC=CC(=O)[C@]4(C)[C@H]3C[C@@H](O)[C@]12C` [WITHAMETELIN L], the result in the experiment with U-251 [1] and in the experiment with U-251 [2] was inactive. Also, in the experiment on U-251 [3], the Activity result was “Dose-dependent effect”. Besides, the result in the experiment with U-251 [4] was Active. Besides, the “Ratio IC50” value in the experiment with MRC5 [5] is listed as 7.4. Also, the IC50 with MRC5 [6] came to 4.2 µM; with U-251 [7], 1.3 µM; in experiment [8], 2.3 µM; in [9], 0.57 µM.
For the molecule `C=C1C(=O)O[C@@H]2C[C@@]1(C)OC[C@H]2[C@H]1CC[C@H]2[C@@H]3C[C@@H](O)[C@@]45C[C@H]4CC(=O)[C@]5(C)[C@H]3CC[C@]12C` [WITHAWRIGHTOLIDE], the result in the experiment on U-251 [2] was inactive. For the same molecule, the Activity result in the experiment on U-251 [3] is “Dose-dependent effect”. Further, the “Ratio IC50” value with MRC5 [5] came to 3.8. Moreover, the IC50 in the experiment with MRC5 [6] is 5.6 µM; with U-251 [7] it was 3.6 µM; in [8], 3.1 µM; in experiment [9], 1.5 µM.
For the molecule `C=C1C(=O)O[C@@H]2C[C@]1(C)OC[C@H]2[C@H]1CC[C@H]2[C@@H]3CC=C4CC=CC(=O)[C@]4(C)[C@H]3CC[C@]12C` [WITHAMETELIN], the outcome with U-251 [1] and with U-251 [2] was inactive. Moreover, the Activity result with U-251 [3] was “Dose-dependent effect”. The result in the experiment on U-251 [4] was Active. For the same molecule, in the experiment with MRC5 [5], the “Ratio IC50” value turned out to be 5.1. For the same molecule, the IC50 amounted to 5.1 µM in the experiment with MRC5 [6], 2.2 µM with U-251 [7], 2.7 µM in [8] and 1 µM in [9].
Regarding `CC1=C(CO)C(=O)O[C@@H]([C@@H](C)[C@H]2CC[C@H]3[C@@H]4C[C@H]5O[C@]56[C@@H](O)C=CC(=O)[C@]6(C)[C@H]4CC[C@]23C)C1` [WITHAFERIN A], the “Ratio IC50” value in the experiment on MRC5 [5] worked out at 0.19. For the same molecule, the IC50 with MRC5 [6] was 0.2 µM; in the experiment on U-251 [7], 0.69 µM; in [8], 0.8 µM; in experiment [9] it was 1.1 µM.
Take `C=C1C(=O)O[C@@H]2C[C@]1(C)OC[C@H]2[C@H]1CC[C@H]2[C@@H]3C[C@@H](O)[C@@]4(O)CC=CC(=O)[C@]4(C)[C@H]3CC[C@]12C` [WITHAMETELIN O]: in the experiment with U-251 [2], the outcome was inactive. Also, in the experiment on U-251 [3], the Activity entry is “Dose-dependent effect”. In addition, the “Ratio IC50” value in the experiment on MRC5 [5] is given as 4.1. In addition, the IC50 was 4.6 µM in the experiment with MRC5 [6], 2.8 µM in the experiment with U-251 [7], 3 µM in experiment [8] and 1.1 µM in experiment [9].

Values taken from ChEMBL document CHEMBL2331166, “Antiproliferative withanolides from Datura wrightii” (J Nat Prod, 2013).
